Experimental data pooled from the literature.
Lines come from different studies, so protocols differ. pIC50: −log10 of the molar value. Converted amounts (≈) assume the structure as drawn.
Organism: Mycobacterium tuberculosis variant bovis BCG
Effect on: microbial growth

Structure (SMILES)	strain	time	measurement	result
Clc1ccc(COC(Cn2ccnc2)c2ccc(Cl)cc2Cl)cc1 (stereo not drawn)	BCG	–	MIC50	12.7 µM (≈ 4.85 µg/mL)
COc1ccc(C=CC(=O)c2cccc([N+](=O)[O-])c2)cc1OC	BCG	7 days	MIC	100 µg/mL
C=CC(c1ccc(-c2ccc3c(c2)OCO3)cc1F)n1ccnc1 (stereo not drawn)	BCG	–	MIC50	> 30 µM
Fc1ccc(COc2cccc(CNCc3ccncc3)c2)cc1	ATCC35734 BCG	–	MIC	> 62.5 µM
COc1ccc(C(=O)C=Cc2ccc(OC)c(OC)c2)cc1	BCG	7 days	MIC	50 µg/mL
NNC(=O)c1ccncc1	ATCC35734 BCG	–	MIC	≤ 0.25 µM
C=CC(c1ccc(-c2ccc3[nH]ccc3c2)cc1)n1ccnc1 (stereo not drawn)	BCG	–	MIC50	41 µM (≈ 12.3 µg/mL)
COc1ccc(C=CC(=O)c2ccccc2C)cc1OC	BCG	7 days	MIC	50 µg/mL
C=CC(c1ccc(-c2ccc3c(c2)OCO3)cc1)n1ccnc1 (stereo not drawn)	BCG	–	MIC50	20 µM (≈ 6.09 µg/mL)
c1ccc(COc2ccc(CNCc3cccnc3)cc2)cc1	ATCC35734 BCG	–	MIC	> 62.5 µM
C=CC(c1ccc(-c2ccc3cc(OC)ccc3c2)cc1)n1ccnc1 (stereo not drawn)	BCG	–	MIC50	9.7 µM (≈ 3.3 µg/mL)
COc1ccc(C=CC(=O)c2ccc(C)cc2)cc1OC	BCG	7 days	MIC	25 µg/mL
Nc1cnc(C(=O)O)cn1	ATCC35734 BCG	5 days	pIC50	3.10
c1ccc(COc2ccc(CNCc3ccncc3)cc2)cc1	ATCC35734 BCG	–	MIC	> 62.5 µM
COc1ccc(C=CC(=O)c2ccccc2)cc1OC	BCG	7 days	MIC	6.25 µg/mL
